Consider 3 compounds from article PMC4180501 (Biochimica et biophysica acta, 2012).

Each structure is given as a SMILES string. Where a chain is given by its changes, count along the chain named. Where two headings read alike, the source gives them in different places.

The target in experiment [1] is T1, GK-WT (Homo sapiens, UniProt P35557).
T1 sequence (P35557 1-465): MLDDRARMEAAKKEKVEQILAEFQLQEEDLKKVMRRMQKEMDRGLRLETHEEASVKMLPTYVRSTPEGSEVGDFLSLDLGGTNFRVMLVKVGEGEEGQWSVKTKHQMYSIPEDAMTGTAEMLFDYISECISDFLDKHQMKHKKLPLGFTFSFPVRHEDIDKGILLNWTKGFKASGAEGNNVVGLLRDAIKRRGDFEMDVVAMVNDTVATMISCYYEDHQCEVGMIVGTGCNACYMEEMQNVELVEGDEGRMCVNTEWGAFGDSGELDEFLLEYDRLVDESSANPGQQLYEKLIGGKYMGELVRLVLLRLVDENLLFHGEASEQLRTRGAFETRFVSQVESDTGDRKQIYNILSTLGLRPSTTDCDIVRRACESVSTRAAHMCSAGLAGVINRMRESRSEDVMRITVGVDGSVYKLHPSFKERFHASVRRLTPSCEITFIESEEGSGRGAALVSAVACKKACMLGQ
Nature of the experiment: NADP+-coupled spectrophotometric kinetic assay. Type of experiment: biochemical.

The target of experiment [2] is T2, GK-W99 (W167F/W257F) (Homo sapiens, UniProt P35557, W167F/W257F).
T2 sequence (P35557 1-465 W167F/W257F): T1 sequence (P35557 1-465) with W167F, W257F
Nature of the experiment: NADP+-coupled spectrophotometric kinetic assay. It counts as biochemical. The note with it: read-out: ATP KM; W-99; no GKA; 30% glycerol. Summed up: (§1)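 Recombinant human β-cell glucokinase single-Trp variant, expressed in E. coli as a GST fusion and sequence-verified. Catalytic parameters came from an NADP+-coupled spectrophotometric assay run with or without 30% glycerol. Hill coefficient and glucose S0.5 were obtained by fitting v/Vmax = [glucose]^H/(K′+[glucose]^H), with […].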

Experiment [3] addresses T3, GK-W167 (W99R/W257F) (Homo sapiens, UniProt P35557, W257F/W99R).
T3 sequence (P35557 1-465 W99R/W257F): T1 sequence (P35557 1-465) with W99R, W257F
Nature of the experiment: NADP+-coupled spectrophotometric kinetic assay. It counts as biochemical. The conditions noted are these: read-out: ATP KM; W-167; no GKA; 30% glycerol. The gist of the method:
as §1

The target of experiment [4] is T4, GK- W257 (W99R/W167F) (Homo sapiens, UniProt P35557, W167F/W99R).
T4 sequence (P35557 1-465 W99R/W167F): T1 sequence (P35557 1-465) with W99R, W167F
Nature of the experiment: NADP+-coupled spectrophotometric kinetic assay. Type of experiment: biochemical. The note with it: read-out: ATP KM; W-257; no GKA; 30% glycerol.

Experiment [5] concerns the target T1, GK-WT. The conditions noted are these: read-out: ATP KM, no GKA, no glycerol, ref [19]; cited from earlier work.
Experiment [6] concerns the target T2, GK-W99 (W167F/W257F). The note with it: read-out: ATP KM; W-99; no GKA; no glycerol; ref [19]; cited from earlier work.
Experiment [7] concerns the target T3, GK-W167 (W99R/W257F). The conditions noted are these: read-out: ATP KM; W-167; no GKA; no glycerol; ref [19]; cited from earlier work.
The target of experiment [8] is T4, GK- W257 (W99R/W167F). The note with it: read-out: ATP KM; W-257; no GKA; no glycerol; ref [19]; cited from earlier work.
The target of experiment [9] is T1, GK-WT. In words: DSC thermal denaturation. The gist of the method: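 Wild-type recombinant human GK was run by DSC at 0.3 mg/ml (6 µM) in 5 mM phosphate, 100 mM KCl, pH 7.3, in buffer or 20% glycerol, with glucose up to 300 mM. The scan was 0.25 degree/min against a protein-free reference. Tm was plotted against glucose and fit to a hyperbola for EC50. Unfolding rate constant used k=vCp/(Qt−Q) to derive activation energy.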
Background: In DSC, transitions show as peaks or steps in heat flow.

Experiment [10] deals with T1, GK-WT. Nature of the experiment: Temperature dependent tryptophan fluorescence. The conditions noted are these: glycerol present, absence of glucose. The gist of the method:
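Tryptophan emission spectra of about 3 µM GK in 5 mM K-phosphate, pH 7.3, 100 mM KCl were recorded from 10 to 65 °C in a thermostatted, thermocouple-monitored cell. […] Line 7 also used ± 20% glycerol. Denaturation was followed as the I320/I360 ratio and its temperature derivative.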

Experiment [11] concerns the target T1, GK-WT. In words: Urea unfolding/refolding of GK by tryptophan fluorescence. Summed up: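 GK-WT unfolding was followed by urea titration in 20 mM PO4, 50 mM KCl, 1 mM EDTA, 1 mM DTT, pH 7.3, 20 °C, ± 20% glycerol, ± 300 mM glucose. I320/I360 was read at 295 nm excitation, and ΔGu(H2O) came from a two-state fit. Reversibility was tested after 30 min in 4 or 8 M urea, then dialysis, by restoration of the spectrum and glucose response.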

Broadly, the Km is the substrate concentration at which the rate is half of its maximum. As to `Nc1ncnc2c1ncn2[C@@H]1O[C@H](COP(=O)(O)OP(=O)(O)OP(=O)(O)O)[C@@H](O)[C@H]1O` [ATP], the Michaelis constant (Km) in experiment [1] (read-out: ATP KM, GK-WT, no GKA, 30% glycerol) is 230 µM; in experiment [2] it was 710 µM; in experiment [3], 300 µM; in [4], 710 µM; in [5] it was 460 µM; in experiment [6], 1630 µM. For the same compound, the Km in [7] was 780 µM; in experiment [8], 3350 µM.
What is called Tm is the temperature at which the thermal transition is half complete. `OCC(O)CO` [glycerol]: the “Q10 of the GK reaction” value in experiment [1] (presence of glycerol) is given as 1.47. In experiment [9] (GK-WT in 20% glycerol, no D-glucose), this compound had a ΔH thermal denaturation of 126 kcal/mol. Further, the Tm in [9] (GK-WT in 20% glycerol, no D-glucose, DSC) is 51.3 °C. In addition, the Ea thermal denaturation in [9] (GK-WT, 20% glycerol, 0 mM D-glucose) worked out at 131.5 kcal/mol. Also, the TmF in experiment [10] was 48 °C. In addition, the “ΔGu(H2O) of urea denaturation” value in experiment [11] (GK-WT in 20% glycerol, 20°C, pH 7.3) turned out to be 1.84 kcal/mol.
For the compound `NC(N)=O` [urea], the “reversibility of GK unfolding” value in [11] (4 or 8 M urea, TF studies, urea removed by dialysis) was “fully reversible”.
